Results published in ChEMBL document CHEMBL5696442, “Discovery of type II inhibitors of TGFβ-activated kinase 1 (TAK1) and mitogen-activated protein kinase kinase kinase kinase 2 (MAP4K2)” (J Med Chem, 2015).

Experiments:
[1] = target: T1, Inhibitor of nuclear factor kappa-B kinase subunit epsilon (Homo sapiens) (UniProt Q14164); assay: Inhibition of IKKe K2 labeling site in human Huh-7 cells at 1 uM by KiNativ Profiling analysis relative to control; format: cell-based
T1 sequence (whole entry): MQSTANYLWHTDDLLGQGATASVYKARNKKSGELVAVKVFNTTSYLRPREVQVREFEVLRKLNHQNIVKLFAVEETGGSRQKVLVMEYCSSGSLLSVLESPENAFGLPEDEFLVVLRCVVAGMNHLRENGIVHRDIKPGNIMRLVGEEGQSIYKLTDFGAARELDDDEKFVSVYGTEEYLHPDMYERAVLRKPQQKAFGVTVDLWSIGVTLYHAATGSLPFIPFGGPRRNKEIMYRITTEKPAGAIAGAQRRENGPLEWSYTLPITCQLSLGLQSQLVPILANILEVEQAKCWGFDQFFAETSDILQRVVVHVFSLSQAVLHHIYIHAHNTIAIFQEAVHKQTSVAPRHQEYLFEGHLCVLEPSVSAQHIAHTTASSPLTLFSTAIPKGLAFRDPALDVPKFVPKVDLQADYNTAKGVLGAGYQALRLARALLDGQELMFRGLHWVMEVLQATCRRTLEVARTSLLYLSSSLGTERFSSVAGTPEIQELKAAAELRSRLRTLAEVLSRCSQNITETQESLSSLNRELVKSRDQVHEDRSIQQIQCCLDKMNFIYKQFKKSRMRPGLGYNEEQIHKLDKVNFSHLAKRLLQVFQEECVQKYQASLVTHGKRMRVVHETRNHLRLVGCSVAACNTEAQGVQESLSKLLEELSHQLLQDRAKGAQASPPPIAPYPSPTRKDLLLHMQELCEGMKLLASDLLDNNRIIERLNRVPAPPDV

[2] = target: T2, Eukaryotic elongation factor 2 kinase (Homo sapiens) (UniProt O00418); assay: Inhibition of eEF2K ATP labeling site harbouring YIKYNSNSGFVR in human A-375 cells at 0.05 uM by KiNativ Profiling analysis relative to control; format: cell-based
T2 sequence (whole entry): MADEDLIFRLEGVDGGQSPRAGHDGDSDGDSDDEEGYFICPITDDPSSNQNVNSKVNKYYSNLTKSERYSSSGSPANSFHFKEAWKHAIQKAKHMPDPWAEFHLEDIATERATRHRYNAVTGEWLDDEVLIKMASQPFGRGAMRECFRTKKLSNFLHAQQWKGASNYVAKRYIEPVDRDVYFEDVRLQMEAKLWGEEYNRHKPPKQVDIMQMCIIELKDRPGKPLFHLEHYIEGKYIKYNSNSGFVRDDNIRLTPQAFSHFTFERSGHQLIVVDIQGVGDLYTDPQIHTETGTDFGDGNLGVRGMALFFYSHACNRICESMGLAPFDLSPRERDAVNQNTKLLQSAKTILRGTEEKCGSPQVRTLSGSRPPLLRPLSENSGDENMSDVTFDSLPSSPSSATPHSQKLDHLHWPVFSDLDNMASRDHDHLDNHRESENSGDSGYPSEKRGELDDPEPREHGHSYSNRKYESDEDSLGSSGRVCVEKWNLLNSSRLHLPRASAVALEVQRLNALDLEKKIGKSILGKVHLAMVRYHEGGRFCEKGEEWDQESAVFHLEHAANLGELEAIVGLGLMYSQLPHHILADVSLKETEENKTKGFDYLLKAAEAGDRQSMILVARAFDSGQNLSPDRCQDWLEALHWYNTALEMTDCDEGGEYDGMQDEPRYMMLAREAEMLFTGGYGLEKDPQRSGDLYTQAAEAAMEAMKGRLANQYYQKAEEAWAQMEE

[3] = target: T3, Mitogen-activated protein kinase kinase kinase kinase 2 (Homo sapiens) (UniProt Q12851); assay: Inhibition of MAP4K2 (GCK) Lys1 labeling site in human A-375 cells at 5 uM by KiNativ Profiling analysis relative to control; format: cell-based
T3 sequence (whole entry): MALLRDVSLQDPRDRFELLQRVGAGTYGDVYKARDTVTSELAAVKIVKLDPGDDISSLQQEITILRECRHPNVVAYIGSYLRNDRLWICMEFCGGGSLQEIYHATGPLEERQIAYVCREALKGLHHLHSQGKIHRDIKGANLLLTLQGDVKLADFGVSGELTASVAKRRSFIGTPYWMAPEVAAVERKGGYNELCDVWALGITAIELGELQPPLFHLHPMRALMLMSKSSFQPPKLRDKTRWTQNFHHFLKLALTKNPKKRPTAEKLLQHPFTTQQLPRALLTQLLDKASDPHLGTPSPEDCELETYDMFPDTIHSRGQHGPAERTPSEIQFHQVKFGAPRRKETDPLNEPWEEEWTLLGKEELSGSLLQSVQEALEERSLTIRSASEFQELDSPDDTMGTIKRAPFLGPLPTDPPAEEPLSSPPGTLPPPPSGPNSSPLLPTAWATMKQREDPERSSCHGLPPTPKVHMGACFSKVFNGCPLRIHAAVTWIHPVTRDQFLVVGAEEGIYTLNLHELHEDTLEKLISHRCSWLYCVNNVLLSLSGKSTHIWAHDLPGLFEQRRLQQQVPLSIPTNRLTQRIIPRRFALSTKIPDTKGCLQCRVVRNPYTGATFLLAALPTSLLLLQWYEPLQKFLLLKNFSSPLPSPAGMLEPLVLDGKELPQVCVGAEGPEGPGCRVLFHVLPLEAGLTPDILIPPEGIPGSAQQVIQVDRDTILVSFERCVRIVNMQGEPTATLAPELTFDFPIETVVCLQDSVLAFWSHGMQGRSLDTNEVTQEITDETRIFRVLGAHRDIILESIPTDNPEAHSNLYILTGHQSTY

[4] = target: eIF-2-alpha kinase GCN2 (Homo sapiens) (UniProt Q9P2K8); assay: Inhibition of GCN2 domain2 Lys1 labeling site in human A-375 cells at 0.05 uM by KiNativ Profiling analysis relative to control; format: cell-based
[5] = target: Ribosomal protein S6 kinase alpha-3 (Homo sapiens) (UniProt P51812); assay: Inhibition of RSK2 domain1 Lys2 labeling site harbouring DLKPENILLDEEGHIKLTDFGLSK in human A-375 cells at 5 uM by KiNativ Profiling analysis relative to control; format: cell-based
How it was run: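 Live A375 melanoma cells treated with compound at 5 or 0.5 μM, then lysed. Lysate kinases were labeled with a lysine-reactive ATP or ADP-biotin probe. Inhibition was read as protection of labeling sites from the probe.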

[6] = test system: Mast/stem cell growth factor receptor Kit (Homo sapiens), P10721 [A829P]; assay: Inhibition of KIT A829P mutant (unknown origin) at 1 uM by Ambit Kinomescan binding assay relative to control; values are per cent of control
[7] = target: Cyclin-dependent kinase 12 (Homo sapiens) (UniProt Q9NYV4); assay: Inhibition of CRK7 Lys2 labeling site in human Huh-7 cell lysate at 1 uM by KiNativ Profiling analysis relative to control; format: subcellular
[8] = target: Rho-associated protein kinase 1 (Homo sapiens) (UniProt Q13464); assay: Inhibition of ROCK1 Lys2 labeling site in human Huh-7 cell lysate at 1 uM by KiNativ Profiling analysis relative to control; format: subcellular
Rho-associated protein kinase 1 (Homo sapiens), sequence (Q13464 2-1354 limits assumed): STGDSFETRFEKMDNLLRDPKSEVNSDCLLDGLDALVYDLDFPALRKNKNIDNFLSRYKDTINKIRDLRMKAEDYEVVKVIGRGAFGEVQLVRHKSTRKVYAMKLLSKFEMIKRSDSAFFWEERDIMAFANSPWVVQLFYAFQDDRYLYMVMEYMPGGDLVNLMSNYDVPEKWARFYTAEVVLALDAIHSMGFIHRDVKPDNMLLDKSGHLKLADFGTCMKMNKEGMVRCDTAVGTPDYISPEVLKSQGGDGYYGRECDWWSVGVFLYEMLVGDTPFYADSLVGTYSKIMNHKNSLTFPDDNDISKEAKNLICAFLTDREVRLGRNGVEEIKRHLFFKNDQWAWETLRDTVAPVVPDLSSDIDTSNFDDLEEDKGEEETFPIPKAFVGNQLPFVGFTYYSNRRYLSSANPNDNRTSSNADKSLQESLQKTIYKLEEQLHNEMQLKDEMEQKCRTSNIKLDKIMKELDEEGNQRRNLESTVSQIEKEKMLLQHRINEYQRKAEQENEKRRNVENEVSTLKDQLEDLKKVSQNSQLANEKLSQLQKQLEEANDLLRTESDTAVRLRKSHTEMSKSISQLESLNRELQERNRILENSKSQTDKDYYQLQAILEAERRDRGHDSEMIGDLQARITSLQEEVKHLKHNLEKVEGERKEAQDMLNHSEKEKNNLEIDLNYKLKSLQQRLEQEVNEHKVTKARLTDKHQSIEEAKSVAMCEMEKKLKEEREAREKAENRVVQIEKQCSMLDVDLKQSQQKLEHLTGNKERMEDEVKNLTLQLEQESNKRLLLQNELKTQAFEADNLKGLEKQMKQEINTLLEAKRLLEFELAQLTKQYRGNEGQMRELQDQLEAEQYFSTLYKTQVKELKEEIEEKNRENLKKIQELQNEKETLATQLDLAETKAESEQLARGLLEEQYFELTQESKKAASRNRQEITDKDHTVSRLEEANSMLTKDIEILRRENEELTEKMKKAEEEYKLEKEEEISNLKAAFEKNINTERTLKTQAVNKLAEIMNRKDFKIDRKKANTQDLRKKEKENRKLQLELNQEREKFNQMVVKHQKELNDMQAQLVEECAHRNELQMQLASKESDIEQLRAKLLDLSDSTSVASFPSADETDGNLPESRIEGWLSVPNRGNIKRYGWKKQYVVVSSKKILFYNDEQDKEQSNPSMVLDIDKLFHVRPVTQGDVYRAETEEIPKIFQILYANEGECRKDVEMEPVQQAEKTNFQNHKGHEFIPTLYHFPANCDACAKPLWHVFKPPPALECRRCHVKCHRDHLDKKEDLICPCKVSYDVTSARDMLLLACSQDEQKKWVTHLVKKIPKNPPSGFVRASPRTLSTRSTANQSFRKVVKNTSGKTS

eIF-2-alpha kinase GCN2 (Homo sapiens), sequence (Q9P2K8 whole entry, the tested form may be a part): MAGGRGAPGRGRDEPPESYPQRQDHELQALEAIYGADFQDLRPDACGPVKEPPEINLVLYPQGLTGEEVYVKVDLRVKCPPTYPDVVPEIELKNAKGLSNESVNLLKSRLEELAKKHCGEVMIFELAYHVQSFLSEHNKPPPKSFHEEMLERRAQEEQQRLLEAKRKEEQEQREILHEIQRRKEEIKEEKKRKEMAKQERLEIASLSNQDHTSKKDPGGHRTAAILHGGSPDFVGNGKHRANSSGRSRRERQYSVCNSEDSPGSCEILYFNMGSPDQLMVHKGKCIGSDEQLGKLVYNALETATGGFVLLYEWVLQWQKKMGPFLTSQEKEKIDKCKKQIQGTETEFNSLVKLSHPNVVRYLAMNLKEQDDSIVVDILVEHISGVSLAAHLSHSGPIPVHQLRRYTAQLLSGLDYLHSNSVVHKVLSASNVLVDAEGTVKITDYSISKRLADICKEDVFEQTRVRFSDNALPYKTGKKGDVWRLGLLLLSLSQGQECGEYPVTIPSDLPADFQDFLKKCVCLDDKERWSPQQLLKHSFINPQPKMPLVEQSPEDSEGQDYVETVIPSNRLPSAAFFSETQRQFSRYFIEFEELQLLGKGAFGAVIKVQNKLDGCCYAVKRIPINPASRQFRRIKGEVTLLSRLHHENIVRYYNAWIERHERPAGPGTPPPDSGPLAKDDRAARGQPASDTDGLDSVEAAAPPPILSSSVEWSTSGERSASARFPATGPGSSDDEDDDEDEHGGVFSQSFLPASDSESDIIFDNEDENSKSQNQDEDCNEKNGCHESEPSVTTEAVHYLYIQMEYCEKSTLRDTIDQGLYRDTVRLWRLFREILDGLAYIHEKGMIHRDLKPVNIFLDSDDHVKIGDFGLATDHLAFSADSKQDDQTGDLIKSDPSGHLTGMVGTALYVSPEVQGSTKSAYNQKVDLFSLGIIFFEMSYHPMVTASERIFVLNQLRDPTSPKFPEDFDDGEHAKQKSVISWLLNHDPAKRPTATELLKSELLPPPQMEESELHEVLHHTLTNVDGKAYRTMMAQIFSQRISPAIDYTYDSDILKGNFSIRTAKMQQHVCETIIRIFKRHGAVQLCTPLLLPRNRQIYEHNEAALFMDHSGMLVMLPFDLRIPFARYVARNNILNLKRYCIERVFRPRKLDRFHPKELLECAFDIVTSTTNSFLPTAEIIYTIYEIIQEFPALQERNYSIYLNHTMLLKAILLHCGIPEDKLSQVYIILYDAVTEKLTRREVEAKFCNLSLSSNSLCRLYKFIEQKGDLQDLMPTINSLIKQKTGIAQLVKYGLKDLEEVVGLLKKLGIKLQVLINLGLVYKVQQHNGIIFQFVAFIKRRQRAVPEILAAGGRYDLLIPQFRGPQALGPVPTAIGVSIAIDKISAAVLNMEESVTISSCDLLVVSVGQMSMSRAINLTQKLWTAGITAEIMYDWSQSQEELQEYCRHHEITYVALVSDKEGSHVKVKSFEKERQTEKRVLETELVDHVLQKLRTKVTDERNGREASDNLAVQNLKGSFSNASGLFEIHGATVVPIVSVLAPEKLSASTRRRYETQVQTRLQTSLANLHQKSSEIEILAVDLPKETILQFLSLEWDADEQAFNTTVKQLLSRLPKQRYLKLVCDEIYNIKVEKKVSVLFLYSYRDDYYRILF
Ribosomal protein S6 kinase alpha-3 (Homo sapiens), sequence (P51812 whole entry, the tested form may be a part): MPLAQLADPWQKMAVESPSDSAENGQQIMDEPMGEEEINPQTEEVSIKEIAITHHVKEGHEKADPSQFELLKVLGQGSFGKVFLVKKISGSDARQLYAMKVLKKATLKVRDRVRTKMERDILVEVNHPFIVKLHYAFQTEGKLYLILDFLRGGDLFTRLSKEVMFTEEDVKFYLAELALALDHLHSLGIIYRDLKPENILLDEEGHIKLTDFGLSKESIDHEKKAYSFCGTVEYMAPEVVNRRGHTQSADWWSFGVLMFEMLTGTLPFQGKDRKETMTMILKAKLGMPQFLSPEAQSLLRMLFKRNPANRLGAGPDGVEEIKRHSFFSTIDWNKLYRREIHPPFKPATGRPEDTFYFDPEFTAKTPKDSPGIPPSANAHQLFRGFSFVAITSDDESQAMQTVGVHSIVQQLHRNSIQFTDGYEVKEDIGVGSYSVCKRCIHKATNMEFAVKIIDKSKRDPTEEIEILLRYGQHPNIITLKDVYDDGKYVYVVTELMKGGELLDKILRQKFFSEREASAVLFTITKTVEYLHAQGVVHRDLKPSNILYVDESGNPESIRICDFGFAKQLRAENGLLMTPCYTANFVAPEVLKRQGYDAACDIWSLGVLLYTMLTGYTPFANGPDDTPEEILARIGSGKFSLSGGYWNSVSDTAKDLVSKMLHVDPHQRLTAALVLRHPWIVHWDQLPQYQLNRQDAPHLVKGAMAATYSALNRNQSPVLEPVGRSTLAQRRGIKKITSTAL
Mast/stem cell growth factor receptor Kit (Homo sapiens), P10721 [A829P], sequence (P10721 whole entry A829P): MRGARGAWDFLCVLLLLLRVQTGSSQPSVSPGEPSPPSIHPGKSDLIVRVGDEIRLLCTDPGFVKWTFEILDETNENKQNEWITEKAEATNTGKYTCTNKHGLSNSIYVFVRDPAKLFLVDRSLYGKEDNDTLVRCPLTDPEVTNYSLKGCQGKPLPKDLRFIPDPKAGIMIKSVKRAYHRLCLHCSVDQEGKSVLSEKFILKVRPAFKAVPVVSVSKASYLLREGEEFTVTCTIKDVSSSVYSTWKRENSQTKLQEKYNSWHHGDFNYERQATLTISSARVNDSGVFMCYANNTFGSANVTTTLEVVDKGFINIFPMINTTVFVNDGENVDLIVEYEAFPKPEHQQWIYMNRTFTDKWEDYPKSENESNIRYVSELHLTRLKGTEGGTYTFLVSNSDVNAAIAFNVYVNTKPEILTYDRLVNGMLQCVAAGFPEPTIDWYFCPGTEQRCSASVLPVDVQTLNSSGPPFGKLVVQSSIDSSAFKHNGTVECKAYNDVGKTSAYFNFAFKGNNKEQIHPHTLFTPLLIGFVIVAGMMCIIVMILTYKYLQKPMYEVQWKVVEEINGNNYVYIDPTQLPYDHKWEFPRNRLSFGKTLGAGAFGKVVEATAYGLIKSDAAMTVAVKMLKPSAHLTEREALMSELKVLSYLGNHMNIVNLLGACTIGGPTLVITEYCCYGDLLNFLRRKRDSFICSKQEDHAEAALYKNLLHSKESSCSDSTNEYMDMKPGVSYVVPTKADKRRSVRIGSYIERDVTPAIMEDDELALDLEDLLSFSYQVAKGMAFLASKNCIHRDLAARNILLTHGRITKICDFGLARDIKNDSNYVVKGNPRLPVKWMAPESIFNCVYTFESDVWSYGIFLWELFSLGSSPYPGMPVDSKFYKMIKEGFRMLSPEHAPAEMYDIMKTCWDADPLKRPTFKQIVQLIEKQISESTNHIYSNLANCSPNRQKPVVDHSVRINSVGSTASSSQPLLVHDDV

CCN1CCN(Cc2ccc(NC(=O)c3ccc(C)c(Oc4ccnc5[nH]ccc45)c3)cc2C(F)(F)F)CC1
inhibition [1]: 17.7%
inhibition [2]: 12.7%
inhibition [3]: > 99.5%

CCN1CCN(Cc2ccc(NC(=O)c3ccc(C)c(/C=C/c4cnc5[nH]ccc5c4OC)c3)cc2C(F)(F)F)CC1
inhibition [4]: 4.6%
inhibition [5]: -4.9%
residual activity [6]: 8%

CNc1cc(Oc2cc(C(=O)Nc3cc(N4CCN(C)CC4)cc(C(F)(F)F)c3)ccc2C)ncn1
inhibition [7]: -8.3%
inhibition [8]: 2.7%
